Experimental data collected from several papers.
Compare with care: the assays were run in different laboratories.
Observed: cell growth or viability

Compound | cell line | technique | concentration | time | measurement | value
COC(=O)[C@H]1[C@@H](O)[C@@]2(O)c3c(OC)cc(O[C@@H]4O[C@@H]([C@H](O)CO)CO[C@H]4OC)cc3O[C@@]2(c2ccc(OC)cc2)[C@@H]1c1ccccc1 | HK-1 | MTS |  | 72 h | IC50 | 5 nM
Nc1ccn([C@@H]2O[C@H](CO)[C@@H](O)C2(F)F)c(=O)n1 | HCCC9810 | CCK-8 |  |  | IC50 | 2030 nM
CO[C@H]1[C@H](O[C@H]([C@H]2O[C@@H](n3ccc(=O)[nH]c3=O)[C@H](O)[C@@H]2O)[C@H](NCCCNC(=O)[C@@H](NC(=O)[C@@H](NC(=O)N[C@H](C(=O)O)C(C)C)[C@@H]2CCN=C(N)N2)[C@@H](O)C(C)C)C(=O)O)O[C@H](CN)[C@H]1O | MDA-MB-453 | WST-1 |  |  | IC50 | > 35000 nM
Cc1cnc(CNC(=O)c2c(=O)c3ccc(N4CCCN(C)CC4)nc3n3c2sc2ccccc23)cn1 | HK-1 | MTS |  | 72 h | IC50 | 1000 nM
CO[C@H]1[C@H](O[C@H]([C@H]2O[C@@H](n3ccc(=O)[nH]c3=O)[C@H](O)[C@@H]2O)[C@H](NCCCNC(=O)[C@@H](NC(=O)[C@@H](NC(=O)N[C@H](C(=O)O)C(C)C)[C@@H]2CCN=C(N)N2)[C@@H](OC(=O)CCCCCCCCCCCCN(O)C(=N)N)C(C)C)C(=O)O)O[C@H](CN)[C@H]1O | MDA-MB-453 | WST-1 |  |  | IC50 | 880 nM
Cc1nc(Nc2ncc(C(=O)Nc3c(C)cccc3Cl)s2)cc(N2CC[C@H](O)C2)n1 | RS4-11 | ATP luminescence | 10 µM | 72 h | inhibition | 46%
CN1CCC(NC2CCc3[nH]c4c(C(N)=O)ccc(-c5ccccc5Cl)c4c3C2)CC1 (stereo not shown) | MX1 |  |  | 96 h | IC50 | 19.5 nM
N/C(=N\O)c1ccc(-c2cc(CNc3cccc4cccnc34)on2)cc1 | NCI-H460 | MTS |  | 72 h | IC50 | 95100 nM
CCCCCCCCCCCCCCCCCCOc1cccc(CC(=O)OCC[N+](CC)(CC)CC)c1 | NCI-H460 | SRB | 10 µM |  | inhibition | 33%
COc1cc([C@@H]2c3cc4c(cc3[C@@H](O[C@@H]3O[C@@H]5CO[C@@H](C)O[C@H]5[C@H](O)[C@H]3O)[C@H]3COC(=O)[C@H]23)OCO4)cc(OC)c1O | SNU-638 | SRB |  | 72 h | IC50 | 590 nM
COc1cccc2c1C(=O)c1c(O)c3c(c(O)c1C2=O)C[C@@](O)(C(=O)CO)C[C@@H]3O[C@H]1C[C@H](N)[C@H](O)[C@H](C)O1 | MX1 |  |  | 96 h | IC50 | 22.5 nM
Cc1sc2c(c1C)C(c1ccc(Cl)cc1)=N[C@@H](CC(=O)NCCCCNC(=O)COc1cccc3c1C(=O)N(C1CCC(=O)NC1=O)C3=O)c1nnc(C)n1-2 (stereo partly shown) | MDA-MB-453 | CCK-8 |  | 72 h | IC50 | 2720 nM
C[C@H](Nc1ccc2c(c1)OCCn1cc(N3C(=O)OC[C@H]3C(F)F)nc1-2)C(N)=O | MDA-MB-453 | ATP luminescence |  | 5 days | EC50 | 45.7 nM
